Reference: ChEMBL document CHEMBL1157638, “Fluorescent epigenetic small molecule induces expression of the tumor suppressor ras-association domain family 1A and inhibits human prostate xenograft” (J Med Chem, 2010)
Calls of active or inactive are those of the source. The rule behind the calls is not given here.

How the values were obtained:
[1] = Growth inhibition of human […] cells assessed as cell growth at 100 nM relative to untreated control; format: functional; settings: read-out: Activity
HT-29 = experiment: Growth inhibition of human HT-29 cells assessed as cell growth at 100 nM relative to untreated control; format: functional; settings: read-out: Activity
SF-268 [2] = experiment: Growth inhibition of human SF268 cells assessed as cell growth at 100 nM relative to untreated control; format: functional; settings: read-out: Activity
OVCAR-3 [3] = experiment: Growth inhibition of human OVCAR-3 cells assessed as cell growth at 100 nM relative to untreated control; format: functional; settings: read-out: Activity
NCI/ADR-RES [4] = experiment: Growth inhibition of human NCI/ADR-RES cells assessed as cell growth at 100 nM relative to untreated control; format: functional; settings: read-out: Activity
TK-10 [5] = experiment: Growth inhibition of human TK10 cells assessed as cell growth at 100 nM relative to untreated control; format: functional; settings: read-out: Activity
MDA-MB-231 [6] = experiment: Growth inhibition of human MDA-MB-231 cells assessed as cell growth at 100 nM relative to untreated control; format: functional; settings: read-out: Activity
NCI-H322M = experiment: Growth inhibition of human NCI-H322M cells assessed as cell growth at 1 uM relative to untreated control; format: functional; settings: read-out: Activity
COLO 205 [7] = experiment: Growth inhibition of human COLO205 cells assessed as cell growth at 1 uM relative to untreated control; format: functional; settings: read-out: Activity
HCT-15 [8] = experiment: Growth inhibition of human HCT15 cells assessed as cell growth at 1 uM relative to untreated control; format: functional; settings: read-out: Activity
Method in brief: (§1)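 Run externally at the National Cancer Institute as a 59-cell-line panel screen, with concentrations up to 100 μM. Growth was scored relative to control, where negative growth or total cell kill was possible. Data are in the Supporting Information.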

SF-268 [9] = experiment: Growth inhibition of human SF268 cells assessed as cell growth at 1 uM relative to untreated control; format: functional; settings: read-out: Activity
HCC 2998 = experiment: Growth inhibition of human HCC2998 cells assessed as cell growth at 1 nM relative to untreated control; format: functional; settings: read-out: Activity; method in brief: as §1
Malme-3M [10] = experiment: Growth inhibition of human MALME-3M cells assessed as cell growth at 1 uM relative to untreated control; format: functional; settings: read-out: Activity
MDA-MB-435 [11] = experiment: Growth inhibition of human MDA-MB-435 cells assessed as cell growth at 1 uM relative to untreated control; format: functional; settings: read-out: Activity
OVCAR-3 [12] = experiment: Growth inhibition of human OVCAR-3 cells assessed as cell growth at 1 uM relative to untreated control; format: functional; settings: read-out: Activity
OVCAR-4 = experiment: Growth inhibition of human OVCAR4 cells assessed as cell growth at 1 uM relative to untreated control; format: functional; settings: read-out: Activity
OVCAR-8 = experiment: Growth inhibition of human OVCAR8 cells assessed as cell growth at 1 nM relative to untreated control; format: functional; settings: read-out: Activity
MCF7 = experiment: Growth inhibition of human MCF7 cells assessed as cell growth at 1 uM relative to untreated control; format: functional; settings: read-out: Activity
MDA-MB-231 [13] = experiment: Growth inhibition of human MDA-MB-231 cells assessed as cell growth at 1 uM relative to untreated control; format: functional; settings: read-out: Activity
K562 = experiment: Growth inhibition of human K562 cells assessed as cell growth at 10 uM relative to untreated control; format: functional; settings: read-out: Activity
HOP-92 = experiment: Growth inhibition of human HOP92 cells assessed as cell growth at 10 uM relative to untreated control; format: functional; settings: read-out: Activity; method in brief: as §1
NCI-H23 = experiment: Growth inhibition of human NCI-H23 cells assessed as cell growth at 10 uM relative to untreated control; format: functional; settings: read-out: Activity
SF-539 [14] = experiment: Growth inhibition of human SF539 cells assessed as cell growth at 10 uM relative to untreated control; format: functional; settings: read-out: Activity
SNB-75 = experiment: Growth inhibition of human SNB75 cells assessed as cell growth at 10 uM relative to untreated control; format: functional; settings: read-out: Activity
NCI/ADR-RES [15] = experiment: Growth inhibition of human NCI/ADR-RES cells assessed as cell growth at 10 uM relative to untreated control; format: functional; settings: read-out: Activity
A498 = experiment: Growth inhibition of human A498 cells assessed as cell growth at 10 uM relative to untreated control; format: functional; settings: read-out: Activity
TK-10 [16] = experiment: Growth inhibition of human TK10 cells assessed as cell growth at 10 uM relative to untreated control; format: functional; settings: read-out: Activity
NCI-H522 = experiment: Growth inhibition of human NCI-H522 cells; format: functional
COLO 205 [17] = experiment: Growth inhibition of human COLO205 cells; format: functional
SF-295 = experiment: Growth inhibition of human SF295 cells; format: functional
Malme-3M [18] = experiment: Growth inhibition of human MALME-3M cells; format: functional
MDA-MB-435 [19] = experiment: Growth inhibition of human MDA-MB-435 cells; format: functional; settings: read-out: LC50 (the source's name)
[20] = target: DNA (cytosine-5)-methyltransferase 3B (Homo sapiens) (UniProt Q9UBC3); experiment: Binding affinity to DNMT3b in human PC3 cells cytoplasm at 5 uM after 6 hrs by antibody staining; format: cell-based; settings: PC-3
Method in brief: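 PC-3 cells were plated overnight on fibronectin/[…]-coated slides and treated with 5 μM compound or DMSO for 1-6 h. Cells were PBS-washed, fixed in 4% formaldehyde, and stained with propidium iodide (nuclei) and anti-DNMT3a or anti-DNMT3b antibody. The compound was excited at 725 nm by multiphoton laser and imaged through a 500-550 nm filter by confocal microscopy.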

HL-60(TB) = experiment: Growth inhibition of human HL-60(TB) cells assessed as cell growth at 1 nM relative to untreated control; format: functional; settings: read-out: Activity
EKVX = experiment: Growth inhibition of human EKVX cells assessed as cell growth at 1 nM relative to untreated control; format: functional; settings: read-out: Activity; method in brief: as §1
MDA-MB-231 [21] = experiment: Growth inhibition of human MDA-MB-231 cells; format: functional
[22] = Growth inhibition of human Hs 578T cells; format: functional
HCT-15 [23] = experiment: Growth inhibition of human HCT15 cells assessed as cell growth at 10 nM relative to untreated control; format: functional; settings: read-out: Activity; method in brief: as §1
SF-268 [24] = experiment: Growth inhibition of human SF268 cells assessed as cell growth at 10 nM relative to untreated control; format: functional; settings: read-out: Activity
SF-539 [25] = experiment: Growth inhibition of human SF539 cells assessed as cell growth at 10 nM relative to untreated control; format: functional; settings: read-out: Activity
SK-MEL-2 = experiment: Growth inhibition of human SK-MEL-2 cells assessed as cell growth at 10 nM relative to untreated control; format: functional; settings: read-out: Activity
SK-MEL-5 = experiment: Growth inhibition of human SK-MEL-5 cells assessed as cell growth at 10 nM relative to untreated control; format: functional; settings: read-out: Activity
UACC-62 = experiment: Growth inhibition of human UACC62 cells assessed as cell growth at 10 nM relative to untreated control; format: functional; settings: read-out: Activity
ACHN = experiment: Growth inhibition of human ACHN cells assessed as cell growth at 10 nM relative to untreated control; format: functional; settings: read-out: Activity
TK-10 [26] = experiment: Growth inhibition of human TK10 cells assessed as cell growth at 10 nM relative to untreated control; format: functional; settings: read-out: Activity
[27] = read-out: LC50 (the source's name)

COc1ccc2c(c1)[nH]c1c(C)c(OS(=O)(=O)c3cccc4c(N(C)C)cccc34)ccc12
growth at 0.1 µM [1]: 90% | growth at 0.1 µM (HT-29): 96% | growth at 0.1 µM (SF-268 [2]): 96% | growth at 0.1 µM (OVCAR-3 [3]): 97% | growth at 0.1 µM (NCI/ADR-RES [4]): 93% | growth at 0.1 µM (TK-10 [5]): 107% | growth at 0.1 µM (MDA-MB-231 [6]): 85% | growth at 1 µM (NCI-H322M): 52% | growth at 1 µM (COLO 205 [7]): 23% | growth at 1 µM (HCT-15 [8]): 25% | growth at 1 µM (SF-268 [9]): 44% | growth at 0.001 µM (HCC 2998): 99% | growth at 1 µM (Malme-3M [10]): 22% | growth at 1 µM (MDA-MB-435 [11]): -5% | growth at 1 µM (OVCAR-3 [12]): -35% | growth at 1 µM (OVCAR-4): 44% | growth at 0.001 µM (OVCAR-8): 107% | growth at 1 µM (MCF7): 10% | growth at 1 µM (MDA-MB-231 [13]): 49% | growth at 10 µM (K562): 5% | growth at 10 µM (HOP-92): -1% | growth at 10 µM (NCI-H23): 8% | growth at 10 µM (SF-539 [14]): -32% | growth at 10 µM (SNB-75): -12% | growth at 10 µM (NCI/ADR-RES [15]): 15% | growth at 10 µM (A498): -4% | growth at 10 µM (TK-10 [16]): 6% | GI50 (NCI-H522): 9.97 µM | TGI (NCI-H522): > 100 µM | CC50 (NCI-H522; [27]): > 100 µM | GI50 (COLO 205 [17]): 4.24 µM | TGI (COLO 205 [17]): > 100 µM | CC50 (COLO 205 [17]; [27]): > 100 µM | GI50 (SF-295): 3.4 µM | TGI (SF-295): > 100 µM | CC50 (SF-295; [27]): > 100 µM | GI50 (Malme-3M [18]): 3.62 µM | TGI (Malme-3M [18]): > 100 µM | CC50 (Malme-3M [18]; [27]): > 100 µM | CC50 (MDA-MB-435 [19]): > 100 µM | Activity [20]: Active | growth at 0.001 µM (HL-60(TB)): 88% | growth at 0.001 µM (EKVX): 99% | GI50 (MDA-MB-231 [21]): 9.3 µM | TGI (MDA-MB-231 [21]): > 100 µM | CC50 (MDA-MB-231 [21]; [27]): > 100 µM | GI50 [22]: 36.3 µM | TGI [22]: 93.7 µM | CC50 [22, 27]: > 100 µM | growth at 0.01 µM (HCT-15 [23]): 92% | growth at 0.01 µM (SF-268 [24]): 111% | growth at 0.01 µM (SF-539 [25]): 95% | growth at 0.01 µM (SK-MEL-2): 110% | growth at 0.01 µM (SK-MEL-5): 86% | growth at 0.01 µM (UACC-62): 83% | growth at 0.01 µM (ACHN): 102% | growth at 0.01 µM (TK-10 [26]): 94%
